This passage reports Relative Vmax results from ChEMBL document CHEMBL1134486, “Synthesis and biological evaluation of purine-containing butenolides” (J Med Chem, 2001).

In this assay the target is T1, Adenosine deaminase (Bos taurus) (UniProt P56658).
T1 sequence (whole entry): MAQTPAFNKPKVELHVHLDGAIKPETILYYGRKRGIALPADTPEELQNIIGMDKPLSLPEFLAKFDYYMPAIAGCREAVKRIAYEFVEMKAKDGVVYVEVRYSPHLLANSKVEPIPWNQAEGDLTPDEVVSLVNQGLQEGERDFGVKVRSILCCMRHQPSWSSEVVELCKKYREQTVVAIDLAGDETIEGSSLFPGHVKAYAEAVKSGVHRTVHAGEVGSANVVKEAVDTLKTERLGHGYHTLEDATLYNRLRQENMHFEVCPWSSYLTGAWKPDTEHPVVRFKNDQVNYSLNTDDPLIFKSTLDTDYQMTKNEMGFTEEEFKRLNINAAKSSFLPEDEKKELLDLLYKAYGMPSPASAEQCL
Kind of assay: Relative Vmax value of the compound. In a few lines:
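Deamination rates followed with calf mucosal ADA (EC 3.5.4.4) in buffer solutions; Km and Vmax relative to adenosine as substrate; inhibition (Ki) assessed with adenosine as substrate.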

Regarding `Nc1ncnc2c1ncn2[C@@H]1O[C@H](CO)[C@@H](O)[C@H]1O`, the Relative Vmax was determined as 1.
